Hits are enriched below; roughly 1.5% of the tested compounds scored in any of these assays.
Cardio protect: cardioprotection against H2O2-induced cell death, primary screen, uHTS, H9c2 cells, ATPLite luminescence; H9c2 cardiomyocytes, H2O2 injury protection, 2 h; protection from H2O2 cell death, % at 20 µM; actives 0.63% (n = 360,000); AID 588492, 2011;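 active = compounds giving at least 50% protection of heart cells from peroxide-induced death in the single-dose screen, raw or plate-pattern-corrected value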;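 also: 0% = DMSO wells with peroxide and 100% = DMSO wells without peroxide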
PKA-R1A act: activators of PKA-R1A holoenzyme, primary screen, biochemical, fluorescence polarization, Cy5-IP20, bovine R1A, mouse PKAc; cAMP-dependent protein kinase type I-alpha regulatory subunit (Bos taurus) + …; PKA-R1A dissociation; scaled: DMSO 0%, 113 µM cGMP 100%; activation, % at 11.4 µM; actives 0.083% (n = 340,000);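 active = percent activation above the mean of all tested compounds plus 3 SD, cut at about 19% in these data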;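 also: higher means more PKAc released from R1A so a rise in polarization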
PKA-R2B act: activators of PKA-R2B holoenzyme, primary screen, biochemical, fluorescence polarization, Cy5-IP20, human; AID 504700, 2011; cAMP-dependent protein kinase catalytic subunit beta (Homo sapiens) + cAMP-dependent …; PKA-R2B holoenzyme dissociation; R2B truncated from residue 108, S112A mutant; 0% DMSO only, 100% 113 µM cGMP; actives 0.079% (n = 340,000); activation, % at 11.4 µM;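 active = activation above a cutoff set at the mean over all compounds plus 3 SD, cut at about 18% in these data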;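 also: higher means more holoenzyme dissociation and a rise in polarization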
Rin1-Abl PPI inh: inhibitors of Rin1-Abl protein binding, primary screen, biochemical, TR-FRET | Tyrosine-protein kinase ABL1 (Homo sapiens) + Ras and Rab interactor 1 (Homo sapiens), … | inhibition, % at 7.35 µM | actives 0.4% (n = 360,000) | AID 588664, 2011; in the data active = inhibition above about 5%, passing the limit was not always enough
TbMetRS inhib: T. brucei MetRS inhibitors, primary screen, biochemical, luminescence. purified T. brucei MetRS, ATP depletion, Kinase-Glo luminescence. inhibition, % at 11.9 µM. actives 0.4% (n = 360,000). AID 624268, 2012;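 active = inhibition above a per-plate cutoff of the control wells' mean inhibition plus 3 SD, cut at about 5.5% in these data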;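 also: 0% = DMSO wells median and 100% = median of wells with control inhibitor compound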
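System: purified T. brucei MetRS enzyme / Detection: Kinase-Glo luciferase luminescence reporting remaining unconsumed ATP / Medium: HEPES buffer with MgCl2, KCl, DTT, spermine, BSA, pyrophosphatase / Replication: singlicate, one well per compound / Evaluation: percent inhibition relative to median high and low control wells / Schedule: 2 h aminoacylation at 25 °C after 15 min preincubation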
Rin1 Abl conf: Rin1-Abl binding inhibitor retest, confirmation, biochemical, TR-FRET; shares compounds with Rin1-Abl PPI inh; purified proteins; inhibition, % at 7.35 µM; actives 49% (n = 1,300); AID 602124, 2011
GFP quench: GFP fluorescence inhibitors and quenchers, artefact control for Rin1-Abl interaction inhibitor project, biochemical. inhibition, % at 6.75 µM. actives 8.5% (n = 1,300). shares compounds with Rin1-Abl PPI inh. inhibitors/quenchers counterscreen;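 also: ABL1-eGFP fusion protein alone without its partner RIN1-SBP; 0% = protein with vehicle and 100% = wells lacking protein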
GFP quench dose: GFP fluorescence inhibitors and quenchers, dose response, artefact control for Rin1-Abl interaction inhibitor project, biochemical. shares compounds with Rin1-Abl PPI inh. GFP fluorescence interference/quenching counterscreen. IC50, µM. 230 tested, under 10 active. AID 602182, 2012; call rule not given here;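 also: ABL1-eGFP fusion protein alone without its RIN1 binding partner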
Active calls of the source: *; x = no result given; ! = not active in a repeat. Rule as the data show it, unless noted: active = inhibition above about 6.5%; inactive = the rest.

SMILES | Cardio protect | PKA-R1A act | PKA-R2B act | Rin1-Abl PPI inh | TbMetRS inhib | Rin1 Abl conf | GFP quench | others
CC[C@]12c3[nH]c4ccc(OC)cc4c3CCN1C(=O)C(CC(=O)NCCCN(C)C)C[C@@H]2C(=O)N1CCN(C(=O)c2ccco2)CC1 (stereo partly specified) | -2.3 | 2.0 | -5.6 | 21.1* | 0.4 | 22.2* | 0.3 | GFP quench dose=>67.5
O=C1NCC(O)=C1C=NC12CC3CC(CC(C3)C1)C2 | 4.3 | -8.7 | 3.0 | 31.1* | -0.5 | 22.6* | 0.3 | GFP quench dose=>67.5
O=C(CN1CCN(C(=O)C2CC2)CC1)Nc1ccc(Cl)cc1F | 2.1 | 1.0 | -2.4 | 1.2 | -0.3 | x | x
Cc1ccc(S(=O)(=O)NCCc2nnc(SCc3cccnc3)n2C)cc1 | -0.8 | 4.0 | -3.5 | 0.3 | -0.2 | x | x
CCC1CCCCN1CCCNC(=O)c1ccc2c(c1)c(C)c(C)n2CC (stereo unspecified) | -0.3 | -1.4 | 8.7 | 14.8* | 0.0 | -4.4 | 2.1
C=CCNC(=S)NNC(=O)c1ccccc1 | 1.0 | 2.8 | 2.1 | -2.1 | -0.6 | x | x
CC[C@]12c3[nH]c4ccc(OC)cc4c3CCN1C(=O)C(CC(=O)NC/C=C(\C)CCC=C(C)C)C[C@@H]2C(=O)N1CCN(C(=O)c2ccco2)CC1 (stereo partly specified) | -11.7 | -8.7 | -13.5 | 11.3* | -2.6 | 5.1 | 0.9
CCOc1ccc(N(C(=O)c2snc(C(N)=O)c2N)C(C(=O)NC2CCCC2)c2ccncc2)cc1 (stereo unspecified) | 1.3 | -2.5 | -13.5 | 7.6* | -0.6 | 2.6 | -0.3
C[C@@H]1CCCCO[C@@H](CN(C)S(C)(=O)=O)[C@@H](C)CN([C@H](C)CO)C(=O)c2cc(N(C)C)ccc2O1 | 1.8 | 5.4 | -2.8 | -0.6 | 0.0 | x | x
COCCn1c(SCC(=O)Nc2cc(C)on2)nnc1-c1ccccc1 | 2.1 | -3.0 | 7.2 | -1.2 | -0.2 | x | x
CC(=O)Nc1cc2c(nc1C)nc(C)n2Cc1ccc(Br)cc1 | 1.8 | 6.3 | -8.6 | 17.9* | 0.2 | 21.7* | -3.6 | GFP quench dose=>67.6
CC(=O)c1ccc2c(c1)C1C=CCC1C(C(=O)O)N2 (stereo unspecified) | -0.7 | x | x | 13.7* | 0.1 | 12.6* | 43.5*
CC[C@]12c3[nH]c4ccc(OC)cc4c3CCN1C(=O)C(CC(=O)NCc1cccc(C(F)(F)F)c1)C[C@@H]2C(=O)N1CCN(C(=O)c2ccco2)CC1 (stereo partly specified) | 7.2 | -3.4 | -9.1 | 18.1* | 0.1 | 21.2* | -1.9 | GFP quench dose=>67.6
O=C(COc1ccc(Cl)cc1Br)OCC(=O)c1ccc[nH]1 | 0.4 | 7.8 | 3.6 | 8.3* | -0.2 | -0.8 | 3.0
Cc1cccc(-n2c(-c3ccccc3)c[nH]c2=S)c1C | -8.4 | 1.3 | 2.1 | 5.8 | 0.2 | x | x
CC[C@]12c3[nH]c4ccc(OC)cc4c3CCN1C(=O)C(CC(=O)NCCc1ccccn1)C[C@@H]2C(=O)N1CCN(C(=O)c2ccco2)CC1 (stereo partly specified) | 7.2 | 4.9 | 4.5 | 16.0* | 0.4 | 6.0 | 2.2
O=C(NCc1ccc(F)cc1)C1CCN(S(=O)(=O)N2CCOCC2)CC1 | 5.3 | -10.4 | 10.4 | 8.4* | -0.8 | 1.3 | 0.6
CCN(CC(=O)Nc1ccc(NC(C)=O)cc1)C(=O)c1ccc(Sc2nncn2C)c([N+](=O)[O-])c1 | 1.0 | -3.8 | -5.1 | 9.7* | 0.1 | -0.2 | -0.5
Oc1ccc(CN2CCc3ccccc3C2)c2cccnc12 | 39.5 | 1.2 | 4.8 | 27.8* | -1.1 | 7.6* | 0.7
O=c1[nH]cnc2c1C(c1ccccc1)c1c(nc[nH]c1=O)O2 | 3.2 | 7.3 | -5.0 | 22.9* | 0.3 | 43.7* | -0.1 | GFP quench dose=>67.6
NS(=O)(=O)c1ccc(CNC(=S)NC2CC2)cc1 | 1.7 | -10.3 | -1.1 | 0.9 | -0.3 | x | x
CCn1c(SCC(=O)Nc2cccc(C)c2)nc2nc3c(cc2c1=O)COC(C)(C)C3 | 15.4 | -13.6 | 0.6 | 7.5* | -0.1 | 12.6* | -0.4
C[C@@H]1CN([C@H](C)CO)C(=O)CCCn2cc(nn2)CO[C@H]1CN(C)C(=O)c1ccc2ccn(C)c2c1 | 4.3 | x | x | 7.0 | 0.7 | x | x
COc1ccc(CCNC(=O)Nc2ccc3nc([C@@H]4O[C@H](CO)[C@@H](O)[C@H](O)[C@H]4O)[nH]c3c2)cc1Br | -2.2 | x | x | 0.9 | -0.3 | x | x
CCn1c(SCc2ccc(C(=O)OC)o2)nnc1-c1c[nH]c2ccccc12 | 1.0 | 0.7 | -5.5 | 13.6* | 1.1 | 10.6* | -0.1
SMILES | Cardio protect | PKA-R1A act | PKA-R2B act | Rin1-Abl PPI inh | TbMetRS inhib | Rin1 Abl conf | GFP quench | others
CNC(=O)C[C@H]1C(=O)N(Cc2ccccc2)C[C@@H]1Cc1ccccc1 | -0.4 | -2.6 | -0.3 | 8.2* | -0.2 | -0.5 | -0.8
CCCCN(C(C)=O)c1c(CC)nc2ccc(C(=O)NCCCN(C)C)cn12 | -3.0 | x | x | -1.6 | -0.3 | x | x
CCCCN1C(=O)NC2NC(=O)NC21 (stereo unspecified) | 4.8 | 0.4 | -0.1 | 96.7* | -0.7 | 98.7* | -1.9 | GFP quench dose=>67.6
CCCCN1C(=O)N(C)C2NC(=O)NC21 (stereo unspecified) | 14.3 | 15.7 | 0.0 | 66.1* | 0.0 | 75.5* | 1.4 | GFP quench dose=>67.4
COC(=O)C1=C(C)N(Cc2ccc(OC)cc2)C(=O)C1 | 4.4 | -8.7 | 1.3 | -3.3 | -0.4 | x | x
COC(=O)c1cccc(CN2C(=O)C(C)Sc3ccc(C(C)=O)cc32)c1 (stereo unspecified) | -2.6 | x | x | -3.9 | -0.3 | x | x
CC(=O)NC(c1cccs1)c1cc(F)c2cccnc2c1O (stereo unspecified) | 22.6 | -4.7 | -1.9 | 17.4* | -0.2 | 13.2* | 4.0
Cc1nnc(Nc2ccc(O)cc2)[nH]c1=O | 8.5 | 4.4 | 13.0 | 2.5 | 1.4 | x | x
CCC(C)n1c(NC(=O)c2ccccc2)c(C#N)c2nc3ccccc3nc21 (stereo unspecified) | -7.7 | -2.3 | 13.4 | 13.5* | 3.1 | 2.9 | 0.3
CN(C(=O)c1ccc(NC(=O)Cc2ccc(NC(=O)C3CCN(C(=O)C4CCC4)CC3)cc2)cc1)C1CC1 | -0.8 | -4.2 | -6.2 | 37.4* | -0.2 | 61.5* | 0.1
O=C1c2ccc(Cl)cc2S(=O)(=O)c2cccc(C(=O)N3CCC(Cc4ccccc4)CC3)c21 | -3.7 | -6.5 | 0.4 | 1.8 | -0.2 | x | x
COc1ccc(O)c(/C=N/Nc2nc3ccccc3[nH]2)c1 | -2.7 | -1.6 | 2.4 | -1.5 | -0.4 | x | x
Cc1[nH]n(-c2ccccc2)c(=O)c1C(C[N+](=O)[O-])c1ccc(F)cc1 (stereo unspecified) | 2.1 | -6.0 | -1.4 | 0.1 | 0.0 | x | x

Source: PubChem BioAssay (several laboratories)
